ABHD4 inh = inhibitors of mouse ABHD4; Q8VD66; purified mABHD4, FP-Rh probe fluorescence polarization; inhibition, % at 8.92 µM; hit rate 0.54% among 370,000; AID 720543;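 active = inhibition exceeding the mean over every tested compound plus 3 SD, cut at about 30% in these data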;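 note: 0% = plate median of compound wells and 100% = S159A mutant with DMSO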
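Test system: mABHD4 protein; Read-out basis: % inhibition; Incubation: 45 min + 60 min at 25 °C; Repeats: single replicate; Technique: fluorescence polarization with parallel and perpendicular emission, 525/598 nm; Compound: 8.92 µM, single dose; Benchmarks: full inhibition S159A mutant plus DMSO, zero as sample-well median.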
PAFAH1B2 inh = blocks human PAF acetylhydrolase 1b catalytic subunit 2 | recombinant PAFAH1B2, FP-rhodamine activity probe, fluorescence polarization | inhibition, % at 3.39 µM | AID 492953 | hit rate 1.2% among 340,000;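 active = inhibition above the mean of all tested compounds plus 3 SD, cut at about 24% in these data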;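 note: 0% = enzyme with DMSO and 100% = wells lacking PAFAH1B2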
Target sequence (P68402 whole entry, looked up): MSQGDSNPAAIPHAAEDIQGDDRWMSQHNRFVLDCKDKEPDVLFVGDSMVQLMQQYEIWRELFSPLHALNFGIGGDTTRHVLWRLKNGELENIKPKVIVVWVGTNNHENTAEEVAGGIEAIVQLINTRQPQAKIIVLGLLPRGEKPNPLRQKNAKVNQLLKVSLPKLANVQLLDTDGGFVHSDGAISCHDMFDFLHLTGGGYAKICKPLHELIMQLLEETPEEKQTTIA
pPAFAH FP inh = pPAFAH (human) enzyme inhibition. hit rate 1.5% among 330,000. recombinant pPAFAH, FP-rhodamine probe fluorescence polarization. inhibition, % at 3.39 µM;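 active = inhibition above the mean inhibition across the screen plus 3 SD, cut at about 25% in these data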;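 note: inhibitors block binding of the rhodamine activity-based probe so polarization drops; 0% = enzyme with DMSO and 100% = wells lacking pPAFAH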
PAFAH2 FP inh = inhibitors of human PAFAH2 | AID 492956 | inhibition, % at 3.39 µM | recombinant PAFAH2, FP-rhodamine activity probe, fluorescence polarization | hit rate 0.99% among 340,000;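 active = inhibition above the mean over all tested compounds plus 3 SD, cut at about 30% in these data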;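 note: inhibitors block probe labeling of enzyme so polarization drops; 0% = enzyme with DMSO and 100% = wells lacking PAFAH2 protein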
PAFAH1B3 FP inh = blocks human PAF acetylhydrolase 1B catalytic subunit 3 | recombinant PAFAH1B3, FP-rhodamine probe, fluorescence polarization | inhibition, % at 3.39 µM | hit rate 0.28% among 340,000 | AID 492972;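 active = inhibition above the screen-wide average of all tested compounds plus 3 SD, cut at about 25% in these data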;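 note: 0% = enzyme with DMSO only and 100% = wells lacking PAFAH1B3 protein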
HTRA1 inhibitor = inhibitors of human serine peptidase HTRA1. recombinant HTRA1, FP-rhodamine activity-based probe, fluorescence polarization. hit rate 0.5% among 340,000. inhibition, % at 5.96 µM. Q92743; in the data active = inhibition above about 36%;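 note: 0% = enzyme with DMSO and 100% = wells lacking enzyme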
Target sequence (Q92743 whole entry, looked up): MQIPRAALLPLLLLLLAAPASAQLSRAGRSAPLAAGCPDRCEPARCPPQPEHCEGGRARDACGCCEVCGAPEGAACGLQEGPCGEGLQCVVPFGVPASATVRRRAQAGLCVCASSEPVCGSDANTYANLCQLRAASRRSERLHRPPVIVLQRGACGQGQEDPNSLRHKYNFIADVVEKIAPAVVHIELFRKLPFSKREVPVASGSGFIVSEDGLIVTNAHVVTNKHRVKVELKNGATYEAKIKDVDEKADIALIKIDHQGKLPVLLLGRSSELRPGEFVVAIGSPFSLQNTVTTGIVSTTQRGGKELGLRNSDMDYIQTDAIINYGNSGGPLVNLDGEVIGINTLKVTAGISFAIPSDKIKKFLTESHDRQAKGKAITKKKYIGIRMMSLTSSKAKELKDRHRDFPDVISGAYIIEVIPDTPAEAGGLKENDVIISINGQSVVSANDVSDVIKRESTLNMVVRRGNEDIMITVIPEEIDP
ABHD4 confirm = ABHD4 (mouse) inhibition, FP confirmation | shares compounds with ABHD4 inh | purified mABHD4, FP-Rh probe fluorescence polarization | inhibition, % at 8.92 µM | hit rate 55% among 1,800;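 active = mean inhibition across replicates above the hit cutoff set in the primary screen, cut at about 30% in these data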;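 note: 0% = wild-type ABHD4 with DMSO and 100% = catalytically dead S159A mutant with DMSO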
* = called active by the depositor; nt = no result given. Most compounds without a hit are left out; they make up all but 2.8% or so of the library.

SMILES | ABHD4 inh | PAFAH1B2 inh | pPAFAH FP inh | PAFAH2 FP inh | PAFAH1B3 FP inh | HTRA1 inhibitor | ABHD4 confirm
Cc1ccc(C(=O)Nc2ccc3c(c2)OCO3)o1 | -9 | -1 | 3 | -1 | 5 | 2 | nt
O=C(NN1C(=O)/C(=C/c2ccc(O)c([N+](=O)[O-])c2)SC1=S)c1ccccc1Cl | 49* | 6 | 22 | 18 | 22 | 3 | 37*
CCc1ccc2[nH]c(O)c(N=NC3=NC(=O)CS3)c2c1 | 31* | 34* | 24 | -5 | 9 | 11 | 41*
Nc1[nH]c(C(=O)c2ccc(Br)cc2)c(-c2ccc3ccccc3c2)c1C(=O)NCCc1c[nH]c2ccccc12 | 30* | nt | nt | nt | nt | nt | 35*
OCCNc1nc(Nc2ccc(Br)cc2)nc2ccccc12 | 34* | nt | 6 | nt | nt | nt | 47*
COc1cc(CNc2ccc3[nH]c(=O)[nH]c3c2)ccc1OCc1ccccc1 | 30* | 4 | 5 | -3 | 7 | 7 | 16
NC(=S)N/N=C1\c2ccccc2-c2c(C(=O)O)cccc21 | 42* | 0 | 22 | 6 | 3 | -2 | 47*
COc1ccc(C=NNC(=O)c2ccncc2)cc1 | 0 | nt | nt | nt | nt | nt | nt
CCCC[C@H](C(=O)N(C)c1cccc(OC)c1)[C@@H](O)c1ccc2ccccc2c1 | -10 | nt | nt | nt | nt | nt | nt
O=C(OCc1cn(Cc2ccccc2)nn1)N1CCOCC1 | 1 | nt | nt | nt | nt | nt | nt
c1ccc(-c2nc(-c3ccccn3)nc(-c3ccccn3)n2)nc1 | 35* | 7 | 0 | 11 | 10 | 2 | 47*
CCCC(=O)N1CCC[C@]2(CC[C@H](CCC(=O)OCC)O2)C1 | -4 | nt | nt | nt | nt | nt | nt
COc1ccc2[nH]c(C(=O)O)c(NS(=O)(=O)c3ccc(C)c(C)c3)c2c1 | 9 | 18 | 10 | 7 | 9 | 7 | nt
CC[C@]12c3[nH]c4cc(CCC(=O)N(C)C)ccc4c3CCN1C(=O)[C@@H](CC(=O)NCCN1CCOCC1)C[C@@H]2C(=O)N1CCN(C(=O)c2ccco2)CC1 | -1 | 1 | -1 | -5 | -1 | 3 | nt
COc1ccccc1Nc1nc(NCc2ccco2)c2ccccc2n1 | 3 | nt | 17 | nt | nt | nt | nt
Cc1ccccc1NC(=O)C[C@H]1CC[C@H]2[C@@H](COc3ccc(NC(=O)Nc4ccccc4)cc3C(=O)N2C)O1 | 13 | nt | nt | nt | nt | nt | nt
FC(F)(F)c1cccc(NC(=S)NCc2ccccn2)c1 | 0 | 5 | 4 | 2 | 2 | 2 | nt
Nc1ccc(-c2c3ccc(=O)cc-3oc3cc(O)ccc23)cc1C(=O)O | 30* | 14 | 19 | 12 | 19 | 28 | 40*
Cc1cc(C)cc(NC(=O)OC2CCC23CCCCC3)c1 (stereo unspecified) | 0 | nt | nt | nt | nt | nt | nt
CN(CCCOC(=O)c1cccs1)C1CN(Cc2cn(Cc3ccccc3Cl)nn2)S(=O)(=O)C1 (stereo unspecified) | -2 | nt | nt | nt | nt | nt | nt
C[C@@H]1ON(C)[C@H]2C[C@H]3c4[nH]c5c(-c6ccc(F)cc6)cccc5c4CCN3C(=O)[C@@H]12 | 0 | nt | nt | nt | nt | nt | nt
Cc1ccc(O)c(O)c1 | nt | nt | 13 | nt | nt | nt | nt
N#C/C(=C/C1=C(N2CCOCC2)C(=C/c2ccc(Cl)cc2Cl)/CC1)C(=O)Nc1ccccc1F | 40* | -12 | nt | -21 | -19 | -5 | -19
CCOc1ccc(NC(=O)CN(C)C(=O)c2ccc3[nH]c4c(c3c2)CC(C)CC4)cc1OCC (stereo unspecified) | 0 | 4 | 6 | -4 | -4 | 3 | nt
COC(=O)c1ccc(NN=Nc2ccc(C)cc2)cc1 | -5 | 4 | 3 | -1 | 2 | 4 | nt
SMILES | ABHD4 inh | PAFAH1B2 inh | pPAFAH FP inh | PAFAH2 FP inh | PAFAH1B3 FP inh | HTRA1 inhibitor | ABHD4 confirm
Cc1cc(N2CCN(C(=O)Oc3ccc(C(F)(F)F)cc3)CC2)c2ccccc2n1 | 53* | nt | nt | nt | nt | nt | 23
Cc1ccc(/C(N)=N/OC(=O)Cc2ccccc2)cc1 | -2 | 1 | -3 | 5 | 7 | -6 | nt
O=C(Cn1c(-c2cncs2)nc2ccccc21)NCc1cccs1 | -6 | nt | nt | nt | nt | nt | nt
CC(C)CCN1C(=O)c2cccc3c(N)ccc(c23)C1=O | 50* | 2 | 18 | 18 | 11 | 14 | 62*
O=[N+]([O-])c1cccc(/C=N/Nc2nc(NCc3ccccc3)nc(N3CCOCC3)n2)c1 | 47* | 4 | -1 | -3 | 4 | 1 | -10
COc1ccccc1NC(=O)OCCCN1CCC2(CCC(C)CC2)C1=O (stereo unspecified) | 2 | nt | nt | nt | nt | nt | nt
O=C(O)c1cccc(NC(=O)c2ccc3c(c2)C(=O)N(c2ccccc2)C3=O)c1 | 4 | 1 | -9 | -5 | 9 | -3 | nt
COCCCNC(=O)c1cccc(S(=O)(=O)N2CC3(C)CC2CC(C)(C)C3)c1 (stereo unspecified) | -3 | 14 | 2 | -5 | 4 | 1 | nt
CCOC(=O)[C@]12CCCCC/C=C\1N(Cc1ccc(OC)cc1)C(=O)[C@H]2CC(=O)N1CCN(C(=O)c2ccco2)CC1 | 8 | nt | nt | nt | nt | nt | nt
COC(=O)[C@]12C[C@H](CC(=O)NCc3ccc(C)o3)C(=O)N(Cc3ccc(Cl)cc3Cl)C1=C[C@H](C1CCCC1)O[C@@H]2C | -4 | nt | nt | nt | nt | nt | nt
Clc1ccc([C@H]2OC[C@@]3(CNCC4CC4)CS[C@H](c4ccc(Cl)cc4)N23)cc1 | -5 | nt | nt | nt | nt | nt | nt
CCCCC#Cc1ccccc1COC[B-](F)(F)F | 75* | nt | nt | nt | nt | nt | 75*
COc1ccc(/C=N/Nc2cc(C)nc3ccc(OC)cc23)c(OC)c1 | 31* | -2 | 12 | 3 | 9 | 4 | 51*
CCOc1ccc(C(=O)N/N=C/c2ccc(-c3ccc(S(=O)(=O)Nc4ncccn4)cc3)o2)cc1 | -8 | 3 | 11 | 8 | -7 | -7 | nt
Cc1ccc(C(=O)Nc2nc3ccccc3[nH]2)cc1 | 30* | 7 | 1 | -11 | -6 | -4 | 21
c1cc2c(cc1CNc1ccc(N3CCOCC3)cc1)OCO2 | 30* | 8 | 14 | 4 | 8 | 30 | -15
O=C1Cc2cc(S(=O)(=O)N3CCN(c4ccc(C(=O)O)cc4)CC3)ccc2N1 | 33* | nt | nt | nt | nt | nt | 10
CCC[C@@H](CN1CCC[C@H]1CN1C(N)=NC[C@H]1CC(C)C)N1C[C@@H](Cc2ccccc2)N(CCc2ccc(Cl)c(Cl)c2)C1=N | 30* | 1 | -2 | -3 | 6 | 17 | 36*
CCCOc1cccc(OCC(=O)Nc2nc3ccccc3[nH]2)c1 | 31* | 1 | -9 | 4 | 0 | -6 | 26
COc1ccc(C(N)c2csc(Nc3ccc(C(F)(F)F)cn3)n2)cc1 (stereo unspecified) | 34* | nt | nt | nt | nt | nt | 25
CC(C)CNC(=O)OCc1cn(Cc2ccccc2)nn1 | 6 | nt | nt | nt | nt | nt | nt

Assay outcomes: PubChem, The Scripps Research Institute Molecular Screening Center
